Data taken from ChEMBL document CHEMBL5120856, “New salicylic acid derivatives, double inhibitors of glycolate oxidase and lactate dehydrogenase, as effective agents decreasing oxalate production” (Eur J Med Chem, 2022).
pEC50, pIC50: −log10 of the molar value.

Experiments:
[1] = target: T1, 2-Hydroxyacid oxidase 1 (Homo sapiens) (UniProt Q9UJM8); assay: (§1) Inhibition of N-terminal His-tagged human recombinant glycolate oxidase expressed in Escherichia coli BL21 (DE3) cells using glycolate as substrate at 20 uM preincubated for 5 mins followed by substrate addition and measured after 1 min in the presence of DCHBS by horseradish peroxidase coupled colorimetric method relative to control; settings: time 6.0 min
T1 sequence (whole entry): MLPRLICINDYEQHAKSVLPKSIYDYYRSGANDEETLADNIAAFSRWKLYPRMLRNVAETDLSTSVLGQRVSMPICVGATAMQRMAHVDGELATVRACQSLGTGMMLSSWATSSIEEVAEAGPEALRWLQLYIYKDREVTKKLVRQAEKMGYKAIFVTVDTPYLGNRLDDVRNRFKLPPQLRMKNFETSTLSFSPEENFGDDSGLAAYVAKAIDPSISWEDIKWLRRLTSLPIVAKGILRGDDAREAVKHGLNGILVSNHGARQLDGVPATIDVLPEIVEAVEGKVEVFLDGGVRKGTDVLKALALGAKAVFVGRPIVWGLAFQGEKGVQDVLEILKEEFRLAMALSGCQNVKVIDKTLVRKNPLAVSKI

[2] = target: T2, 2-Hydroxyacid oxidase 1 (Mus musculus) (UniProt Q9WU19); assay: as §1, with “mouse” for “human”; settings: time 6.0 min
T2 sequence (whole entry): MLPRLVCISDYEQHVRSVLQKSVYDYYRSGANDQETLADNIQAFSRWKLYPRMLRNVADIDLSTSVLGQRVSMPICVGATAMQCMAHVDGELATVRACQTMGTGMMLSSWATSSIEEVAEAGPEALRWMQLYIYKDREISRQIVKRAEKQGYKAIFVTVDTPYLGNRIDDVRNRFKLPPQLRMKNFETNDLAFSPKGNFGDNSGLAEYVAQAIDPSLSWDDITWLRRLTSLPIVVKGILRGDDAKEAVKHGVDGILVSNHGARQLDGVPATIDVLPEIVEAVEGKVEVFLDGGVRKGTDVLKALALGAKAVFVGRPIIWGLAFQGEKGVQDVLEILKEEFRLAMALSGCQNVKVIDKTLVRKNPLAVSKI

[3] = target: T3, L-lactate dehydrogenase A chain (Homo sapiens, UniProt P00338); assay: Inhibition of human recombinant LDHA using pyruvate as substrate at 10 uM preincubated for 10 mins followed by substrate addition and measured every 60 sec for 10 mins in the presence of NADH by fluorescence assay relative to control; settings: time 20.0 min
How it was run: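 Recombinant human LDHA or LDHB (0.015 U/mL) with NADH 150 μM and inhibitor 10 μM in 50 mM phosphate pH 7, 10 min rt baseline read; pyruvate 1 mM added, NADH fluorescence (ex 340/em 460 nm) read every 60 s for 10 min; baseline-corrected slope versus 100% activity control; four replicates.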

HEK293 = assay: Cytotoxicity against HEK293 cells assessed as reduction in cell viability upto 50 uM measured after 48 hrs by MTT assay; format: toxicity, cell-based; settings: human, hek293, 48 h
[4] = target: T3, L-lactate dehydrogenase A chain; assay: Inhibition of human recombinant LDHA using pyruvate as substrate preincubated for 10 mins followed by substrate addition and measured every 60 sec for 10 mins in the presence of NADH by fluorescence assay
2-Hydroxyacid oxidase 1 [5] = target: T4, 2-Hydroxyacid oxidase 1 (Homo sapiens, UniProt Q9UJM8); assay: Inhibition of N-terminal His-tagged human recombinant glycolate oxidase expressed in Escherichia coli BL21 (DE3) cells using glycolate as substrate preincubated for 10 mins followed by substrate addition and measured after 10 mins by Amplex red and horseradish peroxidase based fluorescence assay
T4 sequence (Q9UJM8 whole entry): T1 sequence (whole entry)

2-Hydroxyacid oxidase 1 [6] = target: T5, 2-Hydroxyacid oxidase 1 (Mus musculus, UniProt Q9WU19); assay: Inhibition of N-terminal His-tagged mouse recombinant glycolate oxidase expressed in Escherichia coli BL21 (DE3) cells using glycolate as substrate preincubated for 10 mins followed by substrate addition and measured after 10 mins by Amplex red and horseradish peroxidase based fluorescence assay
T5 sequence (Q9WU19 whole entry): T2 sequence (whole entry)

[7] = target: L-lactate dehydrogenase B chain (Homo sapiens, UniProt P07195); assay: Inhibition of human recombinant LDHB using pyruvate as substrate preincubated for 10 mins followed by substrate addition and measured every 60 sec for 10 mins in the presence of NADH by fluorescence assay
Hepatocyte [8] = assay: Inhibition of GO/LDHA in hyperoxaluric-primary hepatocyte isolated from Agxt1 knockdown PH1 C57BL/6 mouse assessed as relative oxalate output at 10 uM measured at 24 hrs in the presence of glycolate relative to control; format: cell-based
How it was run: (§2)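 Agxt1-/- mouse primary hepatocytes cultured with 5 mM glycolate, inhibitor at 10 μM; extracellular oxalate measured by colorimetric kit 24 and 48 h after inhibitor addition; relative oxalate = oxalate with inhibitor over oxalate without inhibitor; negative values mean below detection limit; mean of three/four replicates ± SD.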

Hepatocyte [9] = assay: Inhibition of GO/LDHA in hyperoxaluric-primary hepatocyte isolated from Grhpr-knockdown PH2 C57BL/6 mouse assessed as relative oxalate output at 10 uM measured at 24 hrs in the presence of glycolate relative to control; format: cell-based
How it was run: (§3)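 Grhpr-/- mouse primary hepatocytes cultured with 10 mM glycolate, inhibitor at 10 μM; extracellular oxalate determined colorimetrically at 24 and 48 h post-treatment, expressed relative to untreated medium (RO); negative RO means below detection limit; three/four replicates, mean ± SD.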

Hepatocyte [10] = assay: Inhibition of GO/LDHA in hyperoxaluric-primary hepatocyte isolated from Grhpr-knockdown PH2 C57BL/6 mouse assessed as relative oxalate output at 10 uM measured at 48 hrs in the presence of glycolate relative to control; format: cell-based; how it was run: as §3
Hepatocyte [11] = assay: Inhibition of GO/LDHA in hyperoxaluric-primary hepatocyte isolated from Hoga1-knockdown PH3 C57BL/6 mouse assessed as relative oxalate output at 10 uM measured at 24 hrs in the presence of hydroxyproline relative to control; format: cell-based
How it was run: (§4)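 Hoga1-/- mouse primary hepatocytes challenged with 10 mM hydroxyproline, inhibitor 10 μM; extracellular oxalate measured by colorimetric kit 24 and 48 h after dosing, given as ratio to oxalate without inhibitor; negative values are below detection limit; mean of three/four replicates ± SD.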

Hepatocyte [12] = assay: Inhibition of GO/LDHA in hyperoxaluric-primary hepatocyte isolated from Hoga1-knockdown PH3 C57BL/6 mouse assessed as relative oxalate output at 10 uM measured at 48 hrs in the presence of hydroxyproline relative to control; format: cell-based; how it was run: as §4
Hepatocyte [13] = assay: Cytotoxicity against hyperoxaluric-primary hepatocyte isolated from Hoga1-knockdown PH3 C57BL/6 mouse assessed as cell death at 10 uM by MTS assay; format: toxicity, cell-based; settings: hepatocytes, Hoga1-knockdown PH3, 10 µM
How it was run: (§5)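 Primary hepatocytes from Agxt1-/- (PH1, 5 mM glycolate), Grhpr-/- (PH2, 10 mM glycolate) or Hoga1-/- (PH3, 10 mM hydroxyproline) mice, incubated with inhibitor at 10 μM; viability followed through the oxalate assay by MTS tetrazolium method.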

Hepatocyte [14] = assay: Cytotoxicity against hyperoxaluric-primary hepatocyte isolated from Grhpr-knockdown PH2 C57BL/6 mouse assessed as cell death at 10 uM by MTS assay; format: toxicity, cell-based; settings: hepatocytes, Grhpr-knockdown PH2 (primary hyperoxaluria type 2); how it was run: as §5
Hepatocyte [15] = assay: Cytotoxicity against hyperoxaluric-primary hepatocyte isolated from Agxt1-knockdown PH1 C57BL/6 mouse assessed as cell death at 10 uM by MTS assay; format: toxicity, cell-based; settings: hepatocytes, Agxt1-knockdown PH1, 10 µM; how it was run: as §5
Hepatocyte [16] = assay: Inhibition of GO/LDHA in hyperoxaluric-primary hepatocyte isolated from Agxt1 knockdown PH1 C57BL/6 mouse assessed as relative oxalate output at 10 uM measured at 48 hrs in the presence of glycolate relative to control; format: cell-based; how it was run: as §2
Hepatocyte [17] = assay: Inhibition of GO/LDHA in hyperoxaluric-primary hepatocyte isolated from Agxt1 knockdown PH1 C57BL/6 mouse assessed as reduction in extracellular oxalate concentration at 10 uM measured at 48 hrs in the presence of glycolate relative to control; format: cell-based; set-up: scale not given: the % may be the effect or the level left; how it was run: as §2
[18] = Inhibition of GO/LDHA in hyperoxaluric-primary hepatocyte isolated from Agxt1 knockdown PH1 C57BL/6 mouse measured at 24 hrs in the presence of 5 mM glycolate; format: cell-based
How it was run: (§6)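 Agxt1-/- hepatocytes with 5 mM glycolate; eight inhibitor concentrations per replicate; extracellular oxalate measured colorimetrically at 24 or 48 h; EC50 as mean of three/four replicates ± SD.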

[19] = Inhibition of GO/LDHA in hyperoxaluric-primary hepatocyte isolated from Agxt1 knockdown PH1 C57BL/6 mouse measured at 48 hrs in the presence of 5 mM glycolate; format: cell-based; how it was run: as §6

L-lactate dehydrogenase B chain, sequence (P07195 whole entry): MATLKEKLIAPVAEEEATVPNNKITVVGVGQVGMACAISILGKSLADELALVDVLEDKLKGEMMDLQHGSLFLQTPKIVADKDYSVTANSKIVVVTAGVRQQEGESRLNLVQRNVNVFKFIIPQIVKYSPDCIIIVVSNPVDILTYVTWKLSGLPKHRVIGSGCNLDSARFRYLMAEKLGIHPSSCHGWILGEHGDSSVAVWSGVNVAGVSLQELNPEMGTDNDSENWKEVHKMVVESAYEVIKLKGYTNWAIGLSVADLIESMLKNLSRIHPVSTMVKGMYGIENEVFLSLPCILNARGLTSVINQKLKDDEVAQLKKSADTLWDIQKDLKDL

SMILES	inhibition [1] [%]	inhibition [2] [%]	inhibition [3] [%]	Activity (HEK293)	pIC50 [4]	pIC50 (2-Hydroxyacid oxidase 1 [5])	pIC50 (2-Hydroxyacid oxidase 1 [6])	pIC50 [7]	fold change (FC) (Hepatocyte [8])	fold change (FC) (Hepatocyte [9])	fold change (FC) (Hepatocyte [10])	fold change (FC) (Hepatocyte [11])	fold change (FC) (Hepatocyte [12])	Activity (Hepatocyte [13])	Activity (Hepatocyte [14])	Activity (Hepatocyte [15])	also measured
O=C(O)c1cc(-c2ccc(CNCc3ccc(O)cc3)o2)ccc1O	< 50	< 50	18														
COc1cccc2c1C(=O)c1c(O)c3c(c(O)c1C2=O)C[C@@](O)(C(=O)CO)C[C@@H]3O[C@H]1C[C@H](N)[C@H](O)[C@H](C)O1 [DOXORUBICIN]				Non-Toxic													
O=C(O)c1cc(-c2ccc(CNCc3ccc([N+](=O)[O-])cc3)o2)ccc1O	< 50	< 50			5.10												
C#CCN(Cc1ccc(-c2ccc(O)c(C(=O)O)c2)o1)Cc1ccc(-c2ccc(O)c(C(=O)O)c2)o1.N.N				Non-Toxic	5.80	5.70	6.10	5.64	0.44	0.2	0.25	0.21	0.52	Non-Toxic	Non-Toxic	Non-Toxic	
CCN(CC)CC.O=C(O)c1cc(-c2ccc(CN(Cc3ccccc3)Cc3ccco3)o2)ccc1O					5.64	4.77	5.10	5.37	-0.09	0.31	0.34	0.22	0.3	Non-Toxic	Non-Toxic	Non-Toxic	fold change (FC) (Hepatocyte [16]): 0.42; Activity (Hepatocyte [17]): 60%; pEC50 [18]: 6.30; pEC50 [19]: 6.22
COc1ccc(CNCc2ccc(-c3ccc(O)c(C(=O)O)c3)o2)cc1	< 50	< 50	18														
